{"source": "PubChem BioAssay AID2607", "about": "(Broad Institute, 2010)", "system": "DRD fibroblasts (non-viral oncogenic) viability, Alamar Blue fluorescence, 48 h", "assay": "cytotoxicity in DRD fibroblasts, dose response, cell-based, fluorescence, Alamar Blue, powder samples (AID 2607)", "outline": "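Assay system – DRD fibroblasts · Amount – 1000 DRD cells per well · Dosing – two-fold dilution series, 0.01 to 5.33 µg/mL final compound · Buffer or medium – DMEM/M199 plus FBS · Incubation – 48 h compound at 37 °C, ~16 h dye · Technique – Alamar blue fluorescence, excitation 544 nm, emission 590 nm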", "data": [{"compound": "CCOc1ccc(Nc2nc(N)nc(CCl)n2)cc1", "values": [{"measurement": "EC50", "result": 183, "unit": "nM"}]}, {"compound": "COc1ccc(CN(CCC(c2ccccc2)c2ccc(OC(C)C)cc2)C(=O)CCl)cc1OC", "note": "(centres undefined)", "values": [{"measurement": "EC50", "result": 622, "unit": "nM"}]}, {"compound": "COC(=O)[C@@H]1Cc2c([nH]c3ccccc23)C(C)(C)N1C(=O)CCl", "values": [{"measurement": "EC50", "result": 467, "unit": "nM"}]}, {"compound": "COc1ccc(N(C(=O)CCl)C(C(=O)NCCc2ccccc2)c2cccs2)cc1", "note": "(centres undefined)", "values": [{"measurement": "EC50", "result": 214, "unit": "nM"}]}, {"compound": "COc1ccc(N(C(=O)CCl)C(C(=O)NCCc2ccccc2)c2cccs2)cc1Cl", "note": "(centres undefined)", "values": [{"measurement": "EC50", "result": 34, "unit": "nM"}]}, {"compound": "COc1ccc(C(C(=O)NC2CCCCC2)N(C(=O)CCl)c2ccc(C)cc2)cc1", "note": "(centres undefined)", "values": [{"measurement": "EC50", "result": 143, "unit": "nM"}]}, {"compound": "COc1ccc(C(C(=O)NC2CCCCC2)N(C(=O)CCl)c2cccc(Cl)c2)cc1", "note": "(centres undefined)", "values": [{"measurement": "EC50", "result": 137, "unit": "nM"}]}, {"compound": "CCCCCCCN(C(=O)CCl)c1cccc(C)c1", "values": [{"measurement": "EC50", "result": 171, "unit": "nM"}]}, {"compound": "Cc1ccc(C2CC(c3cccs3)=NN2C(=O)CCl)cc1", "note": "(centres undefined)", "values": [{"measurement": "EC50", "result": 1210, "unit": "nM"}]}, {"compound": "C=CCOc1ccccc1CN(C(=O)CCl)c1ccc2c(c1)OCO2", "values": [{"measurement": "EC50", "result": 1140, "unit": "nM"}]}, {"compound": "O=C(CCl)N=c1sccn1Cc1ccccc1Cl", "values": [{"measurement": "EC50", "result": 183, "unit": "nM"}]}, {"compound": "Cc1ccc(N(C(=O)CCl)C(C(=O)NC2CCCCC2)c2cccnc2)cc1C", "note": "(centres undefined)", "values": [{"measurement": "EC50", "result": 147, "unit": "nM"}]}, {"compound": "Nc1nc(CCl)nc(Nc2ccc3ccccc3c2)n1", "values": [{"measurement": "EC50", "result": 82, "unit": "nM"}]}, {"compound": "COc1cccc(N(C(=O)CCl)C(C(=O)NCCc2ccccc2)c2cccs2)c1", "note": "(centres undefined)", "values": [{"measurement": "EC50", "result": 145, "unit": "nM"}]}]}
